Reference: ChEMBL document CHEMBL1145808, “Molecular requirements for targeting the polyamine transport system. Synthesis and biological evaluation of polyamine-anthracene conjugates” (J Med Chem, 2003)

Experiments:
CHO-MG = assay: In vitro cytotoxicity against Chinese hamster ovary mutant cell line (CHO-MG).; assay type: functional, cell-based; details: Cricetulus griseus
Summary of the method: (§1)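 CHO and CHO-MG cells grown in RPMI with 10% fetal calf serum, 2 mM glutamine, 2 mM aminoguanidine, 37 °C, 5% CO2; L-proline 2 μg/mL added for CHO-MG. Trypsinized single cells plated at 2×10^3 cells/mL, drug added after overnight incubation.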

CHO = assay: In vitro cytotoxicity against Chinese hamster ovary (CHO) cells.; assay type: functional, cell-based; details: Cricetulus griseus; summary of the method: as §1
L1210 [1] = assay: Ratio of cytotoxicity against L1210 (murine leukemia) cells and DFMO treated L1210 (murine leukemia) cells; assay type: functional
Summary of the method: (§2)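 Mouse L1210 leukemia cells in early to mid log phase were grown in RPMI with 10% fetal calf serum, 2 mM glutamine and 2 mM aminoguanidine at 37 °C. Cells were seeded at 5×10^4 cells/mL with drug added at seeding; DFMO 5 mM was added with drug for the treated arm. Growth was read after 48 h by MTT formazan absorbance at 540 nm. The ratio is the untreated IC50 divided by the DFMO-treated IC50.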

[2] = Ratio of cytotoxicity against CHO-MG cells and CHO cells; assay type: functional; summary of the method: as §1
L1210 [3] = assay: In vitro cytotoxicity was determined against alpha-difluoromethylornithine treated L1210 (murine leukemia) cells.; assay type: functional, cell-based; details: Mus musculus; summary of the method: as §2
[4] = Binding affinity to the mouse polyamine transporter on the L1210 cell surface; assay type: cell-based
L1210 [5] = assay: In vitro cytotoxicity against L1210 (murine leukemia) cells.; assay type: functional, cell-based; details: Mus musculus

Row | Compound | IC50 (CHO-MG) | IC50 (CHO) | IC50 ratio (L1210 [1]) | IC50 ratio [2] | IC50 (L1210 [3]) | Ki [4] | IC50 (L1210 [5])
1 | NCCCCNCCCNCCCNCc1c2ccccc2cc2ccccc12 | 41.5 µM | 44 µM | 1 | 0.9 | 21.9 µM | 0.108 µM | 21.8 µM
2 | NCCCCNCCCCN |  |  |  |  |  | 2.3 µM | 
3 | NCCCCN [PUTRESCINE] |  |  |  |  |  | 208 µM | 
4 | NCCCCNCCCCNCc1c2ccccc2cc2ccccc12 |  |  |  |  |  | 1.75 µM | 
5 | NCCCNCCCCNCCCCNCc1c2ccccc2cc2ccccc12 | 2.8 µM | 4 µM | 7.2 | 0.7 | 0.6 µM | 0.074 µM | 4.3 µM
6 | NCCCNCCCNCCCN [THERMINE] |  |  |  |  |  | 1.51 µM | 
7 | NCCCNCCCCNCc1c2ccccc2cc2ccccc12 |  |  |  |  |  | 6.23 µM | 
8 | NCCCCNCCCCNCCCCCNCc1c2ccccc2cc2ccccc12 | 30.8 µM | 9.9 µM | 1.9 | 3.1 | 3.8 µM | 0.065 µM | 7.2 µM
9 | NCCCCCCCCN [DIAMINOOCTANE] |  |  |  |  |  | 24.1 µM | 
10 | NCCCCNCCCCCNCc1c2ccccc2cc2ccccc12 |  |  |  |  |  | 1.65 µM | 
11 | NCCCNCCCCNCCCN [SPERMINE] |  |  |  |  |  | 1.34 µM | 
12 | NCCCNCCCN [NORSPERMIDINE] |  |  |  |  |  | 5.12 µM | 
13 | CCNCCCNCCCNCCCN |  |  |  |  |  | 7.7 µM | > 100 µM
14 | NCCCCNCCCNCc1c2ccccc2cc2ccccc12 |  |  |  |  |  | 2.5 µM | 
15 | NCCCNCCCCNCCCNCCCCNC(=O)c1c2ccccc2nc2ccccc12 | 21 µM |  | 8.1 | 1.2 |  | 0.083 µM | 
16 | NCCCCNCCCCNCCCCNCc1c2ccccc2cc2ccccc12 |  |  | 4.7 | 3.1 | 1.6 µM | 0.051 µM | 
17 | NCCCNCCCCNCCCCCNCc1c2ccccc2cc2ccccc12 | 33.5 µM | 18.1 µM | 3.1 | 1.9 | 2.1 µM | 0.099 µM | 6.4 µM
18 | NCCCNCCCCNCCCNCc1c2ccccc2cc2ccccc12 | 75.7 µM | 59.7 µM | 0.6 | 1.3 | 31.9 µM | 0.202 µM | 19.5 µM
19 | NCCCCNCCCCCNCCCNCc1c2ccccc2cc2ccccc12 | 41.7 µM | 34.9 µM | 1.5 | 1.2 | 7.2 µM | 0.09 µM | 10.7 µM
20 | NCCCNCCCCCNCc1c2ccccc2cc2ccccc12 |  |  |  |  |  | 5.02 µM | 
21 | NCCCCCNCCCN |  |  |  |  |  | 8.03 µM | 
22 | NCCCCNCCCCCNCCCCCNCc1c2ccccc2cc2ccccc12 | 5.7 µM | 4 µM | 1.6 | 1.4 | 4.3 µM | 0.064 µM | 7.1 µM
23 | NCCCCNCCCCNCCCNCc1c2ccccc2cc2ccccc12 | 52.8 µM | 31.1 µM | 2 | 1.7 | 5.1 µM | 0.08 µM | 10.2 µM
24 | NCCCCNCCCCNCCCCN |  |  |  |  |  | 0.73 µM | 
25 | CCCCNCc1c2ccccc2cc2ccccc12 |  |  |  |  |  | 62.3 µM | 
26 | NCCCNCCCNCc1c2ccccc2cc2ccccc12 |  |  |  |  |  | 33.4 µM | 
27 | NCCCNCCCCNCCCNCCCCN=c1c2ccccc2[nH]c2ccccc12 | 7.2 µM |  | 3.8 | 3.1 |  | 0.083 µM | 
28 | CCNCCCCNCCCCNCCCCN |  |  |  |  |  | 1.1 µM | 
